TRPC4 potent: positive allosteric modulators of TRPC4, primary screen, cell-based, mouse TRPC4beta, HEK293 mu-opioid, Fluo-4 calcium; DAMGO EC20, Fluo-4 Ca2+ flux; stronger effect = higher value; 0.42% of 310,000 active; B-score at 10 µM;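 active means B-score of calcium response area above 5 SD of library B-scores, with initial fluorescence ratio within 5 SD of library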;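 further: B-score of integrated fluorescence ratio over time as area under calcium response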
DSG3 Ab inh: inhibitors of pemphigus antibody binding to DSG3, primary screen, biochemical, bead-based, flow cytometry, scFv-GFP. Desmoglein-3 (Homo sapiens), P32926. DSG3-coupled beads, scFv-anti-DSG3-GFP binding; stronger effect = lower value. binding (percent of control), % at 10 µM. 0.48% of 310,000 active;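 active means binding more than 3 SD below its plate's average and above zero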;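 further: hits lower antibody fragment binding to DSG3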
TRPC6 act: mouse TRPC6 channel activators, primary screen, cell-based, HEK293, membrane potential dye; 0.13% of 310,000 active; B-score at 10 µM; HEK293-TRPC6 membrane potential dye fluorescence; stronger effect = higher value; Short transient receptor potential channel 6 (Mus musculus), Q61143;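 active means B-score of the integrated fluorescence ratio above library mean plus 3 SD, and starting fluorescence ratio within library mean plus 5 SD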;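 further: higher score means more depolarization so channel activation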
Target sequence (Q61143 whole entry, looked up): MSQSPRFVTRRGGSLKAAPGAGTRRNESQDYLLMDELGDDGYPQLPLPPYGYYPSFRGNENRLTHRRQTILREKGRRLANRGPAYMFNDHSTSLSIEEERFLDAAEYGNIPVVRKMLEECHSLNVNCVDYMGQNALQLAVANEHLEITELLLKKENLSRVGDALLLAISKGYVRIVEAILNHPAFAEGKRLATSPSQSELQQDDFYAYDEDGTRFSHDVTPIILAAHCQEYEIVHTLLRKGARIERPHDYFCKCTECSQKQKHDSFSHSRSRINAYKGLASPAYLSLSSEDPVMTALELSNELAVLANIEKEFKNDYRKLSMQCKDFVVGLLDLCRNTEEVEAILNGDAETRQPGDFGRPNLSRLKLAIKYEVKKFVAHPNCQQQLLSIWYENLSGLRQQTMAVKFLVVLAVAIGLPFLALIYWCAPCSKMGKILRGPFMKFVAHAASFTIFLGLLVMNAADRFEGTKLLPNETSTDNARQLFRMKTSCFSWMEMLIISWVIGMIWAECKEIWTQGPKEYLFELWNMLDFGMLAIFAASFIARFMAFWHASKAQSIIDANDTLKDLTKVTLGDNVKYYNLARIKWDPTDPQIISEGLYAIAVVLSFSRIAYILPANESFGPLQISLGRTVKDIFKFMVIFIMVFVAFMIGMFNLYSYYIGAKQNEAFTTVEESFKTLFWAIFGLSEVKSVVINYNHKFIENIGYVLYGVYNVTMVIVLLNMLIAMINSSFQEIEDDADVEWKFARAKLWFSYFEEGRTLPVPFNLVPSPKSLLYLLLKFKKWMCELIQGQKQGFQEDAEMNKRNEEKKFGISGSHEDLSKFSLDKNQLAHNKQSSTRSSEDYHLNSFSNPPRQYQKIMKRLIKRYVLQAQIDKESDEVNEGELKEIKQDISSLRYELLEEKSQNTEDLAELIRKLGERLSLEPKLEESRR
TRPC4 act: activators of mouse TRPC4 channel, primary screen, Fluo4 calcium, HEK293 TRPC4beta/mu-opioid cells; B-score at 10 µM; Fluo4 calcium fluorescence; stronger effect = higher value; Short transient receptor potential channel 4 (Mus musculus), Q9QUQ5; 0.49% of 310,000 active;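 active means B-score above 5 SD of library B-scores, and initial fluorescence ratio not above library mean plus 5 SD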;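 further: positive B-score marks a calcium rise read as TRPC4 activation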
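Test system: HEK293 cells stably co-expressing mouse TRPC4beta and mu-opioid receptor | Schedule: Fluo4 dye loading 45 min at room temperature, 110 s recording | Measured by: Kinetic Fluo4 calcium fluorescence, 5 s baseline at 1 Hz | Evaluation: B score of integrated ratio | Controls: Buffer (low) and maximal DAMGO (high)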
TRPC6 inhibitor: mouse TRPC6 channel inhibitors, primary screen, cell-based, HEK293, membrane potential dye | ACh-evoked depolarization; stronger effect = lower value | B-score at 10 µM | 1.1% of 310,000 active;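 active means B-score under library mean minus 3 SD, initial fluorescence not abnormally high, positive integrated signal ratio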;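 further: B-score derived from integrated fluorescence ratio over the kinetic read; more negative B-score means stronger inhibition of depolarization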
TRPC4 block: inhibitors of mouse TRPC4 channel, primary screen, Fluo4 calcium, HEK293 TRPC4beta/mu-opioid cells; DAMGO-evoked Fluo4 calcium flux; stronger effect = lower value; B-score at 10 µM; 0.39% of 300,000 active;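 active means B-score over 3 SD under the library average, no early fluorescence shift, positive overall ratio signal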
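System: stable TRPC4beta/mu-opioid receptor HEK293 cells; Dosing: single-point compound dosing; Measured by: Fluo4 Ca2+ flux fluorescence; Read-out basis: per-well B score of integrated baseline-normalized Fluo4 ratio.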
TRPC4 spec 2: second check of whether TRPC6 inhibitors also affect mouse TRPC4; shares compounds with TRPC6 inhibitor; HEK293 TRPC4/MOR, membrane potential dye fluorescence; channel activated by saturating DAMGO dose; inhibition, % at 10 µM; 42% of 920 active;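 active means compounds whose fluorescence signal differed from control wells by over 3 SD, either direction, in both duplicate plates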
TRPC4 spec: mouse TRPC4 modulation by TRPC6 hits, confirmation, selectivity assay for TRPC6 inhibitor project, cell-based, HEK293 TRPC4/mu-opioid, membrane potential dye | shares compounds with TRPC6 inhibitor | membrane potential fluorescence | activity change, negative = inhibition, % at 10 µM | 61% of 920 active;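 active means rise or fall in signal beyond 3 SD of buffer-only wells in both replicate plates, either sign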;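 further: integrated kinetic ratio of fluorescence range over baseline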
HEK293 MPD ctr 2-1: nonspecific membrane potential effects, parental HEK293, confirmation, counter-screen for TRPC6 inhibitor project, cell-based, second counter screen. shares compounds with TRPC6 inhibitor. parental HEK293 membrane potential dye fluorescence; maximal acetylcholine challenge after compound addition. signal change vs control, % at 10 µM. 31% of 920 active;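 active means membrane potential signal moving either way by over 3 SD of the maximum-effect control, in both duplicate plates, meaning non-specific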
HEK293 MPD ctr-1: membrane potential modulation in parental HEK293, confirmation, counter-screen for TRPC6 inhibitor project, cell-based; 60% of 920 active; parental HEK293 membrane potential dye fluorescence; shares compounds with TRPC6 inhibitor; membrane potential signal change, % at 10 µM;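 active means membrane potential signal shifting up or down by more than 3 SD of buffer-only wells, on both duplicate plates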
HEK293 MPD ctr-2: parental HEK293 membrane potential modulation, confirmation, counter-screen for TRPC6 modulator project, cell-based | shares compounds with TRPC6 inhibitor | membrane potential dye fluorescence | membrane potential signal change, % at 10 µM | 51% of 2,400 active | AID 488924, 2010;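 active means membrane potential signal moves up or down beyond 5 SD from buffer-only wells, on both duplicate plates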
HEK293 MPD ctr 2-2: second check of TRPC6 modulator effects in parental HEK293 cells; shares compounds with TRPC6 inhibitor; membrane potential dye fluorescence; after compound, maximal acetylcholine stimulation; inhibition, % at 10 µM; 14% of 2,400 active; AID 488926;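 active means membrane potential signal drops by more than 5 SD from the mean control signal, in both duplicate plates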;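 further: plate controls were acetylcholine ECmax control wells for no effect and buffer only wells for full effect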
TRPC4 ctr mod: TRPC4 modulation by TRPC6 hit compounds, confirmation, selectivity assay for TRPC6 modulator project, cell-based, HEK293 TRPC4/mu-opioid, membrane potential dye, mouse; membrane potential fluorescence; percent change from control (negative = decrease, positive = increase), % at 10 µM; 69% of 2,400 active; shares compounds with TRPC6 inhibitor;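 active means membrane potential signal moved up or down beyond 5 SD of buffer control wells, in both duplicate plates, actives on both sides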;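 further: plate controls were assay buffer wells for no effect and DAMGO maximal-effect wells for full effect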
TRPC4 ctr inh 2: second check of whether TRPC6 modulators also affect mouse TRPC4 | shares compounds with TRPC6 inhibitor | HEK293 TRPC4/mu-opioid, membrane potential dye fluorescence; stimulated with maximal-effect DAMGO | inhibition, % at 10 µM | 55% of 2,400 active | AID 488928;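 active means drop in membrane potential signal beyond 5 SD of the control wells in both duplicate plates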;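 further: TRPC4 counter screen for TRPC6 hits run under conditions tuned for TRPC6 not TRPC4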
TRPC6 block conf: mouse TRPC6 channel inhibitors, confirmation, HEK293 cells, membrane potential dye, duplicate; shares compounds with TRPC6 inhibitor; ACh-evoked depolarization; inhibition, % at 10 µM; 43% of 3,300 active;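 active means fluorescence ratio falls more than 5 SD below the full-stimulation control mean, in both duplicate runs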;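 further: integrated fluorescence ratio of peak minus minimum over baseline after agonist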
TRPC6 act confirm: mouse TRPC6 channel activators, confirmation, HEK293 cells, membrane potential dye, duplicate; shares compounds with TRPC6 inhibitor; AID 488961, 2010; activation, % at 10 µM; 11% of 2,800 active; HEK293-TRPC6 membrane potential dye fluorescence, FDSS;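 active means ratio signal rise beyond 5 SD above unstimulated control wells' mean, seen in both duplicate runs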;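 further: plate controls were buffer EC0 wells for no effect and acetylcholine ECmax response for full effect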
* marks the source's active call; other numbers are inactive results. Shown are actives, neighbours in structure and some others; about 2.5% of the full set was active somewhere.

`CCNC(=O)/C(C#N)=C/c1c(N2CCN(c3ccccc3)CC2)nc2c(C)cccn2c1=O` gave TRPC4 potent inactive, DSG3 Ab inh 115, TRPC6 act inactive, TRPC4 act inactive, TRPC6 inhibitor inactive and TRPC4 block inactive.
Screening Cc1ccc(-c2noc(CCC(=O)N3CCCc4ccccc43)n2)cc1 returned TRPC4 potent inactive, DSG3 Ab inh inconclusive, TRPC6 act inactive, TRPC4 act inactive, TRPC6 inhibitor -6.4*, TRPC4 block inactive, HEK293 MPD ctr-2 104%*, HEK293 MPD ctr 2-2 inactive, TRPC4 ctr mod 12%*, TRPC4 ctr inh 2 inactive and TRPC6 block conf 66%*.
`COc1cc(OC)c2ccc(=O)oc2c1C(CCN1CCCC(C)C1)c1ccc(N(C)C)cc1` (configuration not stated) gave TRPC4 potent inactive, DSG3 Ab inh 105, TRPC6 act inactive, TRPC4 act inactive, TRPC6 inhibitor -5.7*, TRPC4 block inactive, HEK293 MPD ctr-2 -112%*, HEK293 MPD ctr 2-2 inactive, TRPC4 ctr mod -26%*, TRPC4 ctr inh 2 70%*, TRPC6 block conf 49%* and TRPC6 act confirm inactive.
`CN(CC(=O)Nc1cccc(F)c1)C(=O)c1ccc(N2CCOCC2)c([N+](=O)[O-])c1` gave TRPC4 potent inactive, DSG3 Ab inh 107, TRPC6 act inactive, TRPC4 act inactive, TRPC6 inhibitor -7*, TRPC4 block inactive, HEK293 MPD ctr-2 inactive, HEK293 MPD ctr 2-2 inactive, TRPC4 ctr mod 92%*, TRPC4 ctr inh 2 76%*, TRPC6 block conf inactive and TRPC6 act confirm inactive.
COc1ccc(OCC(O)CNC(=O)c2ccc(OC)cc2)cc1 (configuration not stated) was read as TRPC4 potent inactive, DSG3 Ab inh 94, TRPC6 act inactive, TRPC4 act inactive, TRPC6 inhibitor inactive and TRPC4 block inactive.
COc1ccc(CN(CC(=O)NC2CCCC2)C(=O)CCC(=O)Nc2nc(C)cs2)cc1 was read as TRPC4 potent inactive, TRPC6 act inactive, TRPC4 act inactive, TRPC6 inhibitor inactive and TRPC4 block inactive.
`CC[n+]1c(/C=C(\C)OC)sc2ccccc21` gave DSG3 Ab inh 109.
Fc1ccc(C(CCNCc2ccccn2)c2ccc(Cl)cc2)cc1 (configuration not stated) was read as TRPC4 potent inactive, DSG3 Ab inh 104, TRPC6 act inactive, TRPC4 act inactive, TRPC6 inhibitor -5.2*, TRPC4 block inactive, HEK293 MPD ctr-2 188%*, HEK293 MPD ctr 2-2 inactive, TRPC4 ctr mod 31%*, TRPC4 ctr inh 2 74%* and TRPC6 block conf inactive.
For COc1cc(-c2nc3ccc(C)cn3c2Nc2ccc3c(c2)OCCO3)ccc1O the results were TRPC4 potent inactive, DSG3 Ab inh 98, TRPC6 act inactive, TRPC4 act inactive, TRPC6 inhibitor -8.4*, TRPC4 block inactive, TRPC4 spec 2 54%*, TRPC4 spec -11%*, HEK293 MPD ctr 2-1 inactive, HEK293 MPD ctr-1 -322%*, TRPC6 block conf inactive and TRPC6 act confirm inactive.
For OCC1(Cc2ccccc2Cl)CCN(C/C=C/c2ccccc2)CC1 the results were TRPC4 potent inactive, DSG3 Ab inh 94, TRPC6 act inactive, TRPC4 act inactive, TRPC6 inhibitor -5.3*, TRPC4 block inactive, HEK293 MPD ctr-2 132%*, HEK293 MPD ctr 2-2 inactive, TRPC4 ctr mod 25%*, TRPC4 ctr inh 2 60%* and TRPC6 block conf inactive.

High-throughput results from PubChem.
